Reference: ChEMBL document CHEMBL3421565, “β-D-2'-C-Methyl-2,6-diaminopurine Ribonucleoside Phosphoramidates are Potent and Selective Inhibitors of Hepatitis C Virus (HCV) and Are Bioconverted Intracellularly to Bioactive 2,6-Diaminopurine and Guanosine 5'-Triphosphate Forms” (J Med Chem, 2015)

Key:
[1] = tested on: Hepatitis C virus; assay: Antiviral activity against HCV infected in human HuH7 cells assessed as reduction in replicon RNA levels incubated for 5 days by RT-PCR assay; format: functional, organism-based, Hepacivirus hominis; conditions: Huh-7, 120 h
Procedure, shortened: (§1)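 Huh-7 clone B cells carrying HCV replicon RNA, seeded at 3000 cells/well; compounds added in dose response in triplicate right after seeding. Incubated 5 days at 37 °C, 5% CO₂. Total RNA extracted; replicon RNA and rRNA internal control co-amplified by one-step multiplex real-time RT-PCR. Antiviral effect taken as ΔCt versus no-drug control; cytotoxicity read from rRNA reduction.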

[2] = tested on: Vero; assay: Cytotoxicity against African green monkey Vero cells assessed as reduction in cell viability incubated for 5 days by Cell-titer 96 aqueous one solution cell proliferation assay; format: cell-based; conditions: chlorocebus sabaeus, vero, 120 h
[3] = Toxicity in human PC3 cells assessed as effect on GAPDH levels at 100 uM; format: cell-based; conditions: pc-3, 100 µM
[4] = Toxicity in human PC3 cells assessed as effect on thymidine uptake at 100 uM; format: cell-based; conditions: pc-3, 100 µM
[5] = tested on: HepG2; assay: Mitochondrial toxicity in human HepG2 cells assessed as effect on mitochondrial cytochrome c oxidase subunit 2 DNA level incubated for 14 days by real-time PCR method; format: cell-based; conditions: hepg2, 336 h
Procedure, shortened: (§2)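 HepG2 cells in DMEM with 4.5 g/L glucose and 10% heat-inactivated FBS, seeded at 5000 cells/well on collagen; compounds added 1 day later at final 1–50 μM. Medium and compound renewed every 3–4 days for 14 days; duplicates in two independent experiments. COXII mtDNA and nuclear β-actin DNA measured by real-time PCR, normalised to untreated control; IC₅₀ calculated.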

[6] = tested on: HepG2; assay: Mitochondrial toxicity in human HepG2 cells assessed as effect on nuclear beta-actin DNA level incubated for 14 days by real-time PCR method; format: cell-based; conditions: hepg2, 336 h; procedure, shortened: as §2
[7] = tested on: HepG2; assay: Mitochondrial toxicity in human HepG2 cells assessed as induction of lactic acid levels at 1 uM incubated for 14 days; format: cell-based; conditions: hepg2, 336 h
Procedure, shortened: (§3)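 After 14 days of HepG2 exposure to compound (same culture regimen as the mtDNA assay), lactic acid in culture supernatant quantified with a D-/L-lactic acid kit by absorbance. Results expressed as % lactic acid over % nuclear DNA (β-actin control); mean of triplicates from a single plate.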

[8] = tested on: HepG2; assay: Mitochondrial toxicity in human HepG2 cells assessed as induction of lactic acid levels at 10 uM incubated for 14 days; format: cell-based; conditions: hepg2, 336 h; procedure, shortened: as §3
[9] = tested on: HepG2; assay: Mitochondrial toxicity in human HepG2 cells assessed as induction of lactic acid levels at 50 uM incubated for 14 days; format: cell-based; conditions: hepg2, 336 h; procedure, shortened: as §3
[10] = tested on: Hepatitis C virus; assay: Antiviral activity against HCV genotype 1a infected in human HuH7 cells assessed as reduction in replicon RNA levels incubated for 5 days by RT-PCR assay; format: functional, cell-based, Hepacivirus hominis; conditions: subtype 1a, Huh-7, 120 h; procedure, shortened: as §1
[11] = tested on: Hepatitis C virus; assay: Antiviral activity against HCV genotype 1b infected in human HuH7 cells assessed as reduction in replicon RNA levels incubated for 5 days by RT-PCR assay; format: functional, cell-based, Hepacivirus hominis; conditions: Huh-7, 120 h; procedure, shortened: as §1
[12] = tested on: Hepatitis C virus; assay: Antiviral activity against HCV genotype 2a infected in human HuH7 cells assessed as reduction in replicon RNA levels incubated for 5 days by RT-PCR assay; format: functional, cell-based, Hepacivirus hominis; conditions: Huh-7, 120 h; procedure, shortened: as §1
[13] = tested on: Hepatitis C virus; assay: Antiviral activity against HCV genotype 2b chimera with HCV genotype 1b Con1 backbone containing HCV genotype 2b NS5B gene infected in human HuH7 cells assessed as reduction in replicon RNA levels incubated for 5 days by RT-PCR assay; format: functional, cell-based, Hepacivirus hominis; conditions: Huh-7, 120 h; procedure, shortened: as §1
[14] = tested on: Hepatitis C virus; assay: Antiviral activity against HCV genotype 3a chimera with HCV genotype 1b Con1 backbone containing HCV genotype 3a NS5B gene infected in human HuH7 cells assessed as reduction in replicon RNA levels incubated for 5 days by RT-PCR assay; format: functional, cell-based, Hepacivirus hominis; conditions: Huh-7, 120 h; procedure, shortened: as §1
[15] = tested on: Hepatitis C virus; assay: Antiviral activity against HCV genotype 4a chimera with HCV genotype 1b Con1 backbone containing HCV genotype 4a NS5B gene infected in human HuH7 cells assessed as reduction in replicon RNA levels incubated for 5 days by RT-PCR assay; format: functional, cell-based, Hepacivirus hominis; conditions: Huh-7, 120 h; procedure, shortened: as §1
[16] = tested on: Hepatitis C virus; assay: Antiviral activity against HCV genotype 5a chimera with HCV genotype 1b Con1 backbone containing HCV genotype 5a NS5B gene infected in human HuH7 cells assessed as reduction in replicon RNA levels incubated for 5 days by RT-PCR assay; format: functional, cell-based, Hepacivirus hominis; conditions: Huh-7, 120 h; procedure, shortened: as §1
[17] = tested on: Hepatitis C virus; assay: Antiviral activity against HCV genotype 1b containing NS5A Y93H mutant infected in human HuH7 cells assessed as reduction in replicon RNA levels incubated for 5 days by RT-PCR assay; format: functional, cell-based, Hepacivirus hominis; conditions: Huh-7, 120 h; procedure, shortened: as §1
[18] = tested on: Hepatitis C virus; assay: Antiviral activity against HCV genotype 1b containing NS3 R155K mutant infected in human HuH7 cells assessed as reduction in replicon RNA levels incubated for 5 days by RT-PCR assay; format: functional, cell-based, Hepacivirus hominis; conditions: Huh-7, 120 h; procedure, shortened: as §1
[19] = tested on: Hepatitis C virus; assay: Antiviral activity against HCV genotype 1b containing NS5B S282T mutant infected in human HuH7 cells assessed as reduction in replicon RNA levels incubated for 5 days by RT-PCR assay; format: functional, cell-based, Hepacivirus hominis; conditions: Huh-7, 120 h; procedure, shortened: as §1
[20] = tested on: Hepatitis C virus; assay: Antiviral activity against HCV genotype 1b containing NS5B C316Y mutant infected in human HuH7 cells assessed as reduction in replicon RNA levels incubated for 5 days by RT-PCR assay; format: functional, cell-based, Hepacivirus hominis; conditions: Huh-7, 120 h; procedure, shortened: as §1
[21] = tested on: Hepatitis C virus; assay: Antiviral activity against HCV genotype 1b containing NS5B C445F mutant infected in human HuH7 cells assessed as reduction in replicon RNA levels incubated for 5 days by RT-PCR assay; format: functional, cell-based, Hepacivirus hominis; conditions: Huh-7, 120 h; procedure, shortened: as §1
[22] = tested on: Hepatitis C virus; assay: Antiviral activity against HCV genotype 1b containing NS5B M414I mutant infected in human HuH7 cells assessed as reduction in replicon RNA levels incubated for 5 days by RT-PCR assay; format: functional, cell-based, Hepacivirus hominis; conditions: Huh-7, 120 h; procedure, shortened: as §1
[23] = tested on: Hepatitis C virus; assay: Antiviral activity against HCV genotype 1b containing NS5B P495A mutant infected in human HuH7 cells assessed as reduction in replicon RNA levels incubated for 5 days by RT-PCR assay; format: functional, cell-based, Hepacivirus hominis; conditions: Huh-7, 120 h; procedure, shortened: as §1
[24] = Drug metabolism in human HuH7 cells assessed as 2'-C-Me-DAPN-TP level per million cells at 50 uM incubated for 4 hrs at 37 degC by LC-MS/MS method; format: ADME, cell-based; conditions: huh-7, 4 h
Procedure, shortened: (§4)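 Huh-7 cells (after attachment) or freshly plated primary human hepatocytes (after overnight acclimatation), 1 × 10⁶ cells/well, exposed to 50 μM compound for 4 h at 37 °C. Cells washed twice with ice-cold PBS and extracted overnight at −20 °C in 70% methanol containing 20 nM ddATP. Mono-, di- and triphosphates quantified by LC–MS/MS as pmol/10⁶ cells; three replicates.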

[25] = Drug metabolism in human HuH7 cells assessed as 2'-C-Me-DAPN-TP level per million cells at 50 uM incubated for 4 hrs at 37 degC by LC-MS/MS method relative to DAPN; format: ADME, cell-based; conditions: huh-7, 4 h; procedure, shortened: as §4
[26] = Drug metabolism in human primary hepatocytes assessed as 2'-C-Me-DAPN-TP level at 50 uM incubated for 4 hrs at 37 degC by LC-MS/MS method; format: ADME, cell-based, Hepatocyte; procedure, shortened: as §4

Compound CCOC(=O)CCc1ccccc1O[P@@](=O)(N[C@@H](C)C(=O)OCC)OC[C@H]1O[C@@H](n2cnc3c(N)nc(N)nc32)[C@](C)(O)[C@H]1O has an EC50 [1] of 200 nM, an EC90 [1] of 700 nM and a CC50 [2] of over 100 µM. For the same compound, the Activity [3] was “Non-toxic”, the Activity [4] was “Non-toxic” and the CC50 [5] was over 50 µM. For the same compound, the CC50 [6] was over 50 µM, the Activity [7] was 150% and the Activity [8] was 120%. For the same compound, the Activity [9] was 110%, the EC50 [10] was 350 nM and the EC90 [10] was 740 nM. The EC50 [11] was 260 nM, the EC90 [11] was 390 nM and the EC50 [12] was 260 nM. The EC90 [12] was 700 nM, the EC50 [13] was 290 nM and the EC90 [13] was 420 nM. The EC50 [14] was 230 nM, the EC90 [14] was 390 nM and the EC50 [15] was 390 nM. It also gave an EC90 [15] of 890 nM, an EC50 [16] of 320 nM and an EC90 [16] of 640 nM. The EC50 [17] was 300 nM, the EC90 [17] was 3000 nM and the EC50 [18] was 320 nM. It also gave an EC90 [18] of 1300 nM, an EC50 [19] of 100 nM and an EC90 [19] of 230 nM. For the same compound, the EC50 [20] was 270 nM, the EC90 [20] was 770 nM and the EC50 [21] was 120 nM. For the same compound, the EC90 [21] was 250 nM, the EC50 [22] was 280 nM and the EC90 [22] was 1100 nM. The EC50 [23] was 80 nM, the EC90 [23] was 140 nM and the Drug metabolism [24] was 9.9 pmol. The “fold change (FC)” value [25] was 13 and the “fold change (FC)” value [26] was 7.
